Laboratory results taken from ChEMBL document CHEMBL4014345, “Development of Selective Clk1 and -4 Inhibitors for Cellular Depletion of Cancer-Relevant Proteins” (J Med Chem, 2017).
The source made the active and inactive calls. No cut-off for these calls is given here.

Tests used:
[1] = biological target: T1, Dual specificity tyrosine-phosphorylation-regulated kinase 1A (Homo sapiens, UniProt Q13627); assay: Inhibition of N-terminal His6-tagged recombinant human Dyrk1A expressed in Escherichia coli BL21 (DE3) using KKISGRLSPIMTEQ-NH2 as substrate after 15 mins in presence of [gamma-32]-ATP
[2] = biological target: T2, Dual specificity protein kinase CLK1 (Homo sapiens, UniProt P49759); assay: Inhibition of recombinant human GST-tagged Clk1 expressed in Escherichia coli using RS repeat substrate peptide after 15 mins in presence of [gamma-32]-ATP
Target sequence in this assay (P49759 whole entry): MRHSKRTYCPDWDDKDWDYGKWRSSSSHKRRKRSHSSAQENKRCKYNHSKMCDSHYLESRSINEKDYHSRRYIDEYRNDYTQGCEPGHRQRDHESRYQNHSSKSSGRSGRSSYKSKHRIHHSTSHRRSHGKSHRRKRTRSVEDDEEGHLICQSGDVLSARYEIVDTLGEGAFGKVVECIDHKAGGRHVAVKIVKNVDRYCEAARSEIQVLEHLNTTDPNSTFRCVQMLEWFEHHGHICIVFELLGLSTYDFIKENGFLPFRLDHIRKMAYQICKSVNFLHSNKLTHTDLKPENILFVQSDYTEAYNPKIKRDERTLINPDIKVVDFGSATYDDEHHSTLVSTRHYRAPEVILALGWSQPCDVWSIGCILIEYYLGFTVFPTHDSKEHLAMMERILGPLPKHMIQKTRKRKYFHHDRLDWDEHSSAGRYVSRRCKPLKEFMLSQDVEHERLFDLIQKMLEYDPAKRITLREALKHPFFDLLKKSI

[3] = biological target: T3, Dual specificity protein kinase CLK1/CLK4 (Homo sapiens, UniProt Q9HAZ1+P49759); assay: Inhibition of CLK1/4 in human T24 cells assessed as down regulation of EGFR expression at 10 uM after 3 days by Western blot analysis relative to control; type: cell-based
Procedure, shortened: (§1)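 T24 or MDA-MB-231 cells were grown in DMEM to 70% confluency. The medium was replaced with compound diluted in DMEM, and cells were kept 3 days. Total protein was immunoblotted with monoclonal antibodies in 3% BSA/PBS against EGFR, p70S6K α, PARP-1, ERK2, HDAC1, CD44, PCNA and GRP94.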

[4] = biological target: T2, Dual specificity protein kinase CLK1; assay: Inhibition of recombinant human GST-tagged Clk1 expressed in Escherichia coli at 100 nM using RS repeat substrate peptide after 15 mins in presence of [gamma-32]-ATP
Target sequence in this assay (P49759 whole entry, looked up): as the sequence (P49759 whole entry) above

[5] = biological target: T1, Dual specificity tyrosine-phosphorylation-regulated kinase 1A; assay: Inhibition of N-terminal His6-tagged recombinant human Dyrk1A expressed in Escherichia coli BL21 (DE3) using KKISGRLSPIMTEQ-NH2 as substrate at 1 uM after 15 mins in presence of [gamma-32]-ATP; conditions: 0.25 h
[6] = biological target: Serine/threonine-protein kinase haspin (Homo sapiens) (UniProt Q8TF76); assay: Inhibition of MBP-Haspin (unknown origin) at 1 uM after 10 mins by TR-FRET assay
Procedure, shortened: (§2)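 Tested in a commercial kinase profiling panel at an ATP concentration of 100 μM. Data are the mean of duplicates that differed by less than 7%.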

[7] = biological target: Dual specificity protein kinase CLK4 (Mus musculus) (UniProt O35493); assay: Inhibition of recombinant GST-tagged mouse CLK4 using GRSRSRSRSRSR as substrate at 1 uM after 30 mins in presence of [gamma-32P]-ATP by scintillation counting method
[8] = biological target: SRSF protein kinase 2 (Homo sapiens) (UniProt P78362); assay: Inhibition of SRPK2 (unknown origin) at 1 uM; procedure, shortened: as §2
[9] = biological target: Serine/threonine-protein kinase 17A (Homo sapiens) (UniProt Q9UEE5); assay: Inhibition of STK17A (unknown origin) at 1 uM after 15 mins; procedure, shortened: as §2
[10] = biological target: Myosin light chain kinase 2, skeletal/cardiac muscle (Homo sapiens) (UniProt Q9H1R3); assay: Inhibition of MLCK2 (unknown origin) at 1 uM after 15 mins; procedure, shortened: as §2
[11] = biological target: Dual specificity tyrosine-phosphorylation-regulated kinase 4 (Homo sapiens) (UniProt Q9NR20); assay: Inhibition of DYRK4 (unknown origin) using KKISGRLSPIMTEQ-NH2 as substrate at 1 uM after 15 mins in presence of [gamma-32P]-ATP
[12] = biological target: Dual specificity tyrosine-phosphorylation-regulated kinase 3 (Homo sapiens) (UniProt O43781); assay: Inhibition of DYRK3 (unknown origin) using KKISGRLSPIMTEQ-NH2 as substrate at 1 uM after 15 mins in presence of [gamma-32P]-ATP
T-24 [13] = assay: Cytotoxicity against human T24 cells assessed as growth inhibition after 5 days by MTT assay; type: functional; conditions: T-24, 120 h
Procedure, shortened: (§3)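 They were seeded at 5000 cells per well onto compound or DMSO (0.2% final). Plates were kept 5 days at 37 °C in 5% CO2 with no medium change, then read by MTT.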

MDA-MB-231 [14] = assay: Cytotoxicity against human MDA-MB-231 cells assessed as growth inhibition after 5 days by MTT assay; type: functional; conditions: MDA-MB-231, 120 h; procedure, shortened: as §3
THP-1 = assay: Cytotoxicity against human THP1 cells assessed as growth inhibition after 5 days by MTT assay; type: functional; conditions: THP-1, 120 h; procedure, shortened: as §3
[15] = biological target: T3, Dual specificity protein kinase CLK1/CLK4; assay: Inhibition of CLK1/4 in human T24 cells assessed as down regulation of EGFR expression after 3 days by Western blot analysis; type: cell-based; procedure, shortened: as §1
[16] = biological target: T3, Dual specificity protein kinase CLK1/CLK4; assay: Inhibition of CLK1/4 in human T24 cells assessed as down regulation of HDAC1 expression after 3 days by Western blot analysis; type: cell-based; procedure, shortened: as §1
[17] = biological target: T3, Dual specificity protein kinase CLK1/CLK4; assay: Inhibition of CLK1/4 in human MDA-MB-231 cells assessed as down regulation of EGFR expression after 3 days by Western blot analysis; type: cell-based; procedure, shortened: as §1
[18] = biological target: T3, Dual specificity protein kinase CLK1/CLK4; assay: Inhibition of CLK1/4 in human MDA-MB-231 cells assessed as down regulation of S6 kinase expression after 3 days by Western blot analysis; type: cell-based; procedure, shortened: as §1
[19] = biological target: T3, Dual specificity protein kinase CLK1/CLK4; assay: Inhibition of CLK1/4 in human T24 cells assessed as down regulation of HDAC1 expression at 10 uM after 3 days by Western blot analysis relative to control; type: cell-based; procedure, shortened: as §1
[20] = biological target: T3, Dual specificity protein kinase CLK1/CLK4; assay: Inhibition of CLK1/4 in human T24 cells assessed as down regulation of HDAC1 expression at 5 uM after 3 days by Western blot analysis relative to control; type: cell-based; procedure, shortened: as §1
[21] = biological target: T3, Dual specificity protein kinase CLK1/CLK4; assay: Inhibition of CLK1/4 in human MDA-MB-231 cells assessed as down regulation of EGFR expression at 20 uM after 3 days by Western blot analysis relative to control; type: cell-based; procedure, shortened: as §1
[22] = biological target: T3, Dual specificity protein kinase CLK1/CLK4; assay: Inhibition of CLK1/4 in human MDA-MB-231 cells assessed as down regulation of EGFR expression at 10 uM after 3 days by Western blot analysis relative to control; type: cell-based; procedure, shortened: as §1
[23] = biological target: T3, Dual specificity protein kinase CLK1/CLK4; assay: Inhibition of CLK1/4 in human MDA-MB-231 cells assessed as down regulation of EGFR expression at 2.5 uM after 3 days by Western blot analysis relative to control; type: cell-based; procedure, shortened: as §1
[24] = biological target: T3, Dual specificity protein kinase CLK1/CLK4; assay: Inhibition of CLK1/4 in human MDA-MB-231 cells assessed as down regulation of S6 kinase expression at 20 uM after 3 days by Western blot analysis relative to control; type: cell-based; procedure, shortened: as §1
[25] = biological target: T3, Dual specificity protein kinase CLK1/CLK4; assay: Inhibition of CLK1/4 in human MDA-MB-231 cells assessed as down regulation of S6 kinase expression at 2.5 uM after 3 days by Western blot analysis relative to control; type: cell-based; procedure, shortened: as §1
[26] = biological target: T3, Dual specificity protein kinase CLK1/CLK4; assay: Inhibition of CLK1/4 in human HepG2 cells assessed as down regulation of S6 kinase expression at 20 uM after 3 days by Western blot analysis relative to control; type: cell-based
Procedure, shortened: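 HepG2 cells were grown in DMEM to 70% confluency, then the medium was replaced with compound diluted in DMEM. After 3 days, total protein was immunoblotted with monoclonal antibodies including HDAC1 and p70S6K.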

T-24 [27] = assay: Down regulation of ERK2 expression in human T24 cells at 1.25 to 10 uM after 3 days by Western blot analysis; type: functional, cell-based; procedure, shortened: as §1
MDA-MB-231 [28] = assay: Down regulation of CD44 expression in human MDA-MB-231 cells at 2.5 to 20 uM after 3 days by Western blot analysis; type: functional, cell-based; procedure, shortened: as §1
MDA-MB-231 [29] = assay: Down regulation of PCNA expression in human MDA-MB-231 cells at 2.5 to 20 uM after 3 days by Western blot analysis; type: functional, cell-based; procedure, shortened: as §1

Chain of Dual specificity tyrosine-phosphorylation-regulated kinase 4 (Homo sapiens) (Q9NR20 whole entry): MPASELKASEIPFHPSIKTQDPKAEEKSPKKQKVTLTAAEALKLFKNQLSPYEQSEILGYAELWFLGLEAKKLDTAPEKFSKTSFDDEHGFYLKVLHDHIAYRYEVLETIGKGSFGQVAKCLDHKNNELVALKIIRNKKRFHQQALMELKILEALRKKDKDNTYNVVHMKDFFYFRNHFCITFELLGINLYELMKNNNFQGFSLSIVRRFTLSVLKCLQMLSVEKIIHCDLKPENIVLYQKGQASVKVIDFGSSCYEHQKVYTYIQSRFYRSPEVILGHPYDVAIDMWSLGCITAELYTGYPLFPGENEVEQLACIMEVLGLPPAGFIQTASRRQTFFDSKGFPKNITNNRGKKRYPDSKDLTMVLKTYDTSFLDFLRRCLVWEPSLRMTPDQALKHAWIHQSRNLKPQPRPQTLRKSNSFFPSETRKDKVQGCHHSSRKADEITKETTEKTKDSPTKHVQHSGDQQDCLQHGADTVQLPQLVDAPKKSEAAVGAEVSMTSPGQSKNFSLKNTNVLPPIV
Chain of Myosin light chain kinase 2, skeletal/cardiac muscle (Homo sapiens) (Q9H1R3 whole entry): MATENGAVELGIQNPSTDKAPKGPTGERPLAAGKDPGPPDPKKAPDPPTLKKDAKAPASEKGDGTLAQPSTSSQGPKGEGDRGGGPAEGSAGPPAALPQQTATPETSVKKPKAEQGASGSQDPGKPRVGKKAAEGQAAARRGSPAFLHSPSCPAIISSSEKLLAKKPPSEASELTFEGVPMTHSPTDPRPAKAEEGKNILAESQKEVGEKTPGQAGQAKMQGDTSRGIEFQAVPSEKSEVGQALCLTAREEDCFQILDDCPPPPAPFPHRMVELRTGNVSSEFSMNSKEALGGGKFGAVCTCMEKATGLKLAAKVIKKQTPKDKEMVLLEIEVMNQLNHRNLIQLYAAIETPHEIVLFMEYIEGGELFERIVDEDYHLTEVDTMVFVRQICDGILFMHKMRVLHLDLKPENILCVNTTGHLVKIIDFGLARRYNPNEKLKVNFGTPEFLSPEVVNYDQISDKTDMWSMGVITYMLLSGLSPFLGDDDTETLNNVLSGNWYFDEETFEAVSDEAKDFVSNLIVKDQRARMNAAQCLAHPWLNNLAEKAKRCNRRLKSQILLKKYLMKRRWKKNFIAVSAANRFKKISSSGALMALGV
Chain of Dual specificity tyrosine-phosphorylation-regulated kinase 3 (Homo sapiens) (O43781 whole entry): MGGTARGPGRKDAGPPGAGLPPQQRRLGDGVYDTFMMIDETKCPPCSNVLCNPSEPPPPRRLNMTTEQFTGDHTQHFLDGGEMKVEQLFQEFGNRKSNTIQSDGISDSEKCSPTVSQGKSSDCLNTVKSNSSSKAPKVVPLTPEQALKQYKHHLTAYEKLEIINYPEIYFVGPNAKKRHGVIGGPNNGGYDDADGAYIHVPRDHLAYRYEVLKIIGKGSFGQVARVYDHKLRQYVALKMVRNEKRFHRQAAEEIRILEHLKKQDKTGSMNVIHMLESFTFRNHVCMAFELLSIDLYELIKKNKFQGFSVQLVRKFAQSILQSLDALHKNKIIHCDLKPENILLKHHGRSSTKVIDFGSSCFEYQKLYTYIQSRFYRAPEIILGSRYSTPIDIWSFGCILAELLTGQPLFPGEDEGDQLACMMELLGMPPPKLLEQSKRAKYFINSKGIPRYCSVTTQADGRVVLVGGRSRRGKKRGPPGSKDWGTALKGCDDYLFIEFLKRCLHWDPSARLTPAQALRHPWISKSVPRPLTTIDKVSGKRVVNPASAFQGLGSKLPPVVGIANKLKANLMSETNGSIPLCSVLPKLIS
Chain of Serine/threonine-protein kinase haspin (Homo sapiens) (Q8TF76 whole entry): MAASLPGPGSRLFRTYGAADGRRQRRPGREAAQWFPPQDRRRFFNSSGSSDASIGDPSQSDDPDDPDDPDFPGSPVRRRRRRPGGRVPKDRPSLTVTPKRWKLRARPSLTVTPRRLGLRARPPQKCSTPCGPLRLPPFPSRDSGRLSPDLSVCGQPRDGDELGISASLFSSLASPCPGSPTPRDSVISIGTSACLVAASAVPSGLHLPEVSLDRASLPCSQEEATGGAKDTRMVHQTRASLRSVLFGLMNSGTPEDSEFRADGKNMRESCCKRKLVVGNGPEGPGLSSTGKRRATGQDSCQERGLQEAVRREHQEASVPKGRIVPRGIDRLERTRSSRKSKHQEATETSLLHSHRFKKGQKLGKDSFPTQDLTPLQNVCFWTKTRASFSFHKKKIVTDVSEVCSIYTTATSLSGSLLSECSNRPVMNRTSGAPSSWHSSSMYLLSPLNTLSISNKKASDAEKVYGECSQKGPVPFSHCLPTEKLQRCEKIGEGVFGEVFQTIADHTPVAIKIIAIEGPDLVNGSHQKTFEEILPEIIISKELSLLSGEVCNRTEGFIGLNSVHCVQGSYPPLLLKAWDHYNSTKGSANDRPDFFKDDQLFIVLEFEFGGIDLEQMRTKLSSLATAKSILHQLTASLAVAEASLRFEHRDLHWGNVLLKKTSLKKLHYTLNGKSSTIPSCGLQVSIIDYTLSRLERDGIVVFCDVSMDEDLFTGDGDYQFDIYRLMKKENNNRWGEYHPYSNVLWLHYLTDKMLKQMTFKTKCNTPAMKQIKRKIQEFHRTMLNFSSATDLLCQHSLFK
Chain of Serine/threonine-protein kinase 17A (Homo sapiens) (Q9UEE5 whole entry): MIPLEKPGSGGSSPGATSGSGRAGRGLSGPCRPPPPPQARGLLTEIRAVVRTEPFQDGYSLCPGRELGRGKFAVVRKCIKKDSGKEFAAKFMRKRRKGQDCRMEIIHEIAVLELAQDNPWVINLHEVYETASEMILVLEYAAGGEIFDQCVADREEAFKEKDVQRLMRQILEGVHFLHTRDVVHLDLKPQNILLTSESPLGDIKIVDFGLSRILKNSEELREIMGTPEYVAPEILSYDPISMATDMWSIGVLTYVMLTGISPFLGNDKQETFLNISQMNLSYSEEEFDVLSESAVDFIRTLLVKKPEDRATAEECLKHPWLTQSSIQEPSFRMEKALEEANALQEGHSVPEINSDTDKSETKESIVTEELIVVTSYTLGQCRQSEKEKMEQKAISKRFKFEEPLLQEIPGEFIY
Chain of SRSF protein kinase 2 (Homo sapiens) (P78362 whole entry, looked up): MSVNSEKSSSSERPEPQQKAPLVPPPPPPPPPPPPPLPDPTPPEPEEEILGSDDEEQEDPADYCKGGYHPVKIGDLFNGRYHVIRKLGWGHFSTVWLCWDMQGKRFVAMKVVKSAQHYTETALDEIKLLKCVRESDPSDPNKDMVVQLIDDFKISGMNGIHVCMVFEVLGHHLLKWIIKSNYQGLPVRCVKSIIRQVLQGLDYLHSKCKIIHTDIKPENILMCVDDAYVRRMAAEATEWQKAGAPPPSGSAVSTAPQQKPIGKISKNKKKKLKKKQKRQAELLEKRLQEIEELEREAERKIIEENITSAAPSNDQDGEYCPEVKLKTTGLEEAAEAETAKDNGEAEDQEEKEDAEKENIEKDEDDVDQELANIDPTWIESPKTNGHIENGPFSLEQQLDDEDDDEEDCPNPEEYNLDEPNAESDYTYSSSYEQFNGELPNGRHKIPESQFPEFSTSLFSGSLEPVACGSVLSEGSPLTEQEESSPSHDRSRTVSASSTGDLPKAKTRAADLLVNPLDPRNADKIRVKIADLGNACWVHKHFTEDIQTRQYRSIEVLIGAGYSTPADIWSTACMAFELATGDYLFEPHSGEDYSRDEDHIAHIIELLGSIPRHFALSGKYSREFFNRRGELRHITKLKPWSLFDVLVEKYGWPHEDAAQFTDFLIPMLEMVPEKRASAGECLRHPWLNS
Chain of Dual specificity protein kinase CLK4 (Mus musculus) (O35493 whole entry, looked up): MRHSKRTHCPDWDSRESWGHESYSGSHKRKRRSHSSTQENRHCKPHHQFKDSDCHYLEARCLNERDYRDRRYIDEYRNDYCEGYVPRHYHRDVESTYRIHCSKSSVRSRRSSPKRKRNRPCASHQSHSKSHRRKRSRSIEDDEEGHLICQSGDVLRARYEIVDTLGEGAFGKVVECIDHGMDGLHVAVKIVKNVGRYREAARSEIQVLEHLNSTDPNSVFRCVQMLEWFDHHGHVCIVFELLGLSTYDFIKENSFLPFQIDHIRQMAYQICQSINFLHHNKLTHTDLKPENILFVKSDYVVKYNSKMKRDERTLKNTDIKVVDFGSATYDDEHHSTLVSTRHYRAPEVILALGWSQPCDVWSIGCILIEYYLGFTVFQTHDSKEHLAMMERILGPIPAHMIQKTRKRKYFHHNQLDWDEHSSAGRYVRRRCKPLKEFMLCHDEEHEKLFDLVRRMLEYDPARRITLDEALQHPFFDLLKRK

COc1ccc2sc(C(=O)N(C)Cc3cccc(F)c3)cc2c1
IC50 [1]: 340 nM | IC50 [2]: 6.9 to 7 nM | inhibition [3]: 59.7% | inhibition [4]: 80% | inhibition at 1 µM [5]: 72% | inhibition [6]: 12% | inhibition [7]: 101% | inhibition [8]: 7% | inhibition [9]: 32% | inhibition [10]: inactive | inhibition [11]: inactive | inhibition [12]: inactive | GI50 (T-24 [13]): 600 nM | GI50 (MDA-MB-231 [14]): 9.6 µM | GI50 (THP-1): 27.2 µM | IC50 [15]: 2.2 µM | inhibition [15]: Dose-dependent effect | IC50 [16]: 9.5 µM | inhibition [16]: Dose-dependent effect | IC50 [17]: 4.2 µM | IC50 [18]: > 20 µM | inhibition [19]: 50.2% | inhibition [20]: 47.6% | inhibition [21]: 56.2% | inhibition [22]: 54.1% | inhibition [23]: 47.5% | inhibition [24]: 41.4% | inhibition [25]: 12.1% | inhibition [26]: 44% | Activity (T-24 [27]): inactive | Activity (MDA-MB-231 [28]): inactive | Activity (MDA-MB-231 [29]): inactive
